Converted amounts (≈) assume the structure as drawn.
Assays:
[1] = fT>MIC required for stasis inhibition of community acquired methicillin-resistant Staphylococcus aureus 147 infection in neutropenic BALB/cAnNCr mouse; type: functional
Procedure, shortened: (§1)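 Same neutropenic murine pneumonia model, with 24-h lung log10 CFU change (5 mice per group; 1–25 mg/kg s.c., 1–5 times daily). […] ED50, ED80 and stasis exposures were taken from a sigmoid Emax fit for each isolate.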

[2] = Elimination clearance in neutropenic BALB/cAnNCr mouse infected with Staphylococcus aureus at 1 mg/kg, sc administered as single dose after 6 hrs of infection; type: ADME, organism-based; set-up: dose 1 mg/kg, route subcutaneous; conditions: in vivo
Procedure, shortened: (§2)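 Neutropenic female mice (cyclophosphamide i.p. 250 mg/kg day −4, 100 mg/kg day −1) with HA-MRSA 56 pneumonia (oral inoculum, 10^7 CFU/ml in 3% mucin). Single s.c. dose in sterile water. Plasma by intracardiac puncture at 0.25–4 h, six mice per time point, stabilized with citric acid. Assayed by validated HPLC (LOQ 0.01 µg/ml). Parameters from one-compartment analysis.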

[3] = fT>MIC required for 50% inhibition of hospital acquired Staphylococcus aureus 149 infection in neutropenic BALB/cAnNCr mouse; type: functional
[4] = fCmax/MIC required for 80% inhibition of Staphylococcus aureus infection in neutropenic BALB/cAnNCr mouse; type: functional
[5] = fT>MIC required for stasis inhibition of methicillin-suceptible Staphylococcus aureus 29213 infection in neutropenic BALB/cAnNCr mouse; type: functional
[6] = Elimination half life in neutropenic BALB/cAnNCr mouse infected with Staphylococcus aureus at 10 mg/kg, sc administered as single dose after 6 hrs of infection; type: ADME, organism-based; set-up: dose 10 mg/kg, route subcutaneous; conditions: in vivo; procedure, shortened: as §2
[7] = fT>MIC required for stasis inhibition of methicillin-susceptible Staphylococcus aureus 25923 infection in neutropenic BALB/cAnNCr mouse; type: functional
[8] = fT>MIC required for stasis inhibition of community acquired methicillin-resistant Staphylococcus aureus 144 infection in neutropenic BALB/cAnNCr mouse; type: functional; procedure, shortened: as §1
[9] = fT>MIC required for 50% inhibition of hospital acquired methicillin-resistant Staphylococcus aureus 56 infection in neutropenic BALB/cAnNCr mouse; type: functional; procedure, shortened: as §1
[10] = fT>MIC required for 80% inhibition of community acquired methicillin-resistant Staphylococcus aureus 144 infection in neutropenic BALB/cAnNCr mouse; type: functional; procedure, shortened: as §1
[11] = fT>MIC required for 80% inhibition of methicillin-susceptible Staphylococcus aureus […] infection in neutropenic BALB/cAnNCr mouse; type: functional
[12] = fAUC/MIC required for 80% inhibition of Staphylococcus aureus infection in neutropenic BALB/cAnNCr mouse; type: functional
[13] = Cmax in neutropenic BALB/cAnNCr mouse infected with Staphylococcus aureus at 25 mg/kg, sc administered as single dose after 6 hrs of infection; type: ADME, organism-based; set-up: dose 25 mg/kg, route subcutaneous; conditions: in vivo; procedure, shortened: as §2
Staphylococcus aureus [14] = test: Antimicrobial activity against community acquired methicillin-resistant Staphylococcus aureus 146 by broth microdilution method; type: functional
Procedure, shortened: (§3)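 Broth microdilution run in triplicate following CLSI guidelines. Isolates were stored at –80°C in double-strength skim milk and subcultured twice on Trypticase soy agar with 5% sheep blood before testing.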

[15] = fAUC/MIC required for 50% inhibition of Staphylococcus aureus infection in neutropenic BALB/cAnNCr mouse; type: functional
[16] = Cmax in neutropenic BALB/cAnNCr mouse infected with Staphylococcus aureus at 1 mg/kg, sc administered as single dose after 6 hrs of infection; type: ADME, organism-based; set-up: dose 1 mg/kg, route subcutaneous; conditions: in vivo; procedure, shortened: as §2
Staphylococcus aureus [17] = test: Antimicrobial activity against hospital acquired methicillin-resistant Staphylococcus aureus 149 infected in BALB/cAnNCr mouse assessed as decrease in bacterial density in lungs at 1 to 25 mg/kg, sc administered as 1 to 5 times/day after 24 hrs […] relative to control; type: functional; conditions: route subcutaneous
Procedure, shortened: (§4)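 Female BALB/cAnNCr mice (7–9 weeks) were made neutropenic with cyclophosphamide i.p. at 250 mg/kg on day −4 and 100 mg/kg on day −1. Under isoflurane, mice received an oral inoculum in 3% mucin/saline, with nostrils blocked until aspiration. Drug (1–25 mg/kg s.c., once to five times daily, water vehicle) or sham started 6 h post-inoculation. Lungs were harvested at 24 h, homogenized and plated on blood and Columbia agar at 35°C. Mean log10 CFU/ml was compared with the 0-h untreated baseline; 5 mice per group.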

[18] = Elimination clearance in neutropenic BALB/cAnNCr mouse infected with Staphylococcus aureus at 2.5 mg/kg, sc administered as single dose after 6 hrs of infection; type: ADME, organism-based; set-up: dose 2.5 mg/kg, route subcutaneous; conditions: in vivo
Procedure, shortened: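 Female BALB/cAnNCr mice (7-9 weeks, 15-22 g) made neutropenic with cyclophosphamide, 250 mg/kg i.p. on day -4 and 100 mg/kg i.p. on day -1. Infected by oral aspiration of HA-MRSA 56 (10^7 CFU/ml in 3% mucin/saline). Single s.c. dose in sterile water given 6 h post-challenge. Plasma (EDTA, citric acid-stabilized) taken at 0.25-4 h, six mice per time point. Assayed by validated HPLC (LOQ 0.01 µg/ml); one-compartment analysis.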

[19] = fT>MIC required for stasis inhibition of hospital acquired methicillin-resistant Staphylococcus aureus 149 infection in neutropenic BALB/cAnNCr mouse; type: functional; procedure, shortened: as §1
[20] = fT>MIC required for 80% inhibition of community acquired methicillin-resistant Staphylococcus aureus 147 infection in neutropenic BALB/cAnNCr mouse; type: functional; procedure, shortened: as §1
Staphylococcus aureus [21] = test: Antimicrobial activity against hospital acquired methicillin-resistant Staphylococcus aureus 56 by broth microdilution method; type: functional; procedure, shortened: as §3
[22] = fT>MIC required for 50% inhibition of methicillin-susceptible Staphylococcus aureus 29213 infection in neutropenic BALB/cAnNCr mouse; type: functional
Staphylococcus aureus [23] = test: Antimicrobial activity against community acquired methicillin-resistant Staphylococcus aureus 146 infected in BALB/cAnNCr mouse assessed as decrease in bacterial density in lungs at 1 to 25 mg/kg, sc administered as 1 to 5 times/day after 24 hrs […] relative to control; type: functional; conditions: route subcutaneous; procedure, shortened: as §4
[24] = fT>MIC required for 50% inhibition of hospital acquired Staphylococcus aureus 152 infection in neutropenic BALB/cAnNCr mouse; type: functional
[25] = fCmax/MIC in neutropenic BALB/cAnNCr mouse plasma infected with Staphylococcus aureus at 1 to 25 mg/kg, sc administered 1 to 5 times/day after 24 hrs by HPLC; type: functional; conditions: route subcutaneous
Procedure, shortened: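 Exposure indices used free plasma drug, correcting with 19% mouse protein binding supplied by the sponsor. The regimens were s.c. 1–25 mg/kg given 1–5 times daily for 24 h to neutropenic mice with S. aureus pneumonia. MICs were determined in triplicate by CLSI broth microdilution. PK came from the single-dose HPLC study.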

[26] = Tmax in neutropenic BALB/cAnNCr mouse infected with Staphylococcus aureus at 1 mg/kg, sc administered as single dose after 6 hrs of infection; type: ADME, organism-based; set-up: dose 1 mg/kg, route subcutaneous; conditions: in vivo; procedure, shortened: as §2
[27] = Tmax in neutropenic BALB/cAnNCr mouse infected with Staphylococcus aureus at 25 mg/kg, sc administered as single dose after 6 hrs of infection; type: ADME, organism-based; set-up: dose 25 mg/kg, route subcutaneous; conditions: in vivo; procedure, shortened: as §2

SMILES: Nc1nc(/C(=N/O)C(=O)N[C@@H]2C(=O)N3C(C(=O)O)=C(/C=C4\CCN([C@@H]5CCNC5)C4=O)CS[C@H]23)ns1 [CEFTOBIPROLE]
- fT>MIC [1]: 14.9%
- CL/F [2]: 9 mL/min/kg
- fT>MIC [3]: 8.6%
- fCmax/MIC [4]: 2
- fT>MIC [5]: 13.3%
- half-life [6]: 25.2 min
- fT>MIC [7]: 7.6%
- fT>MIC [8]: 13.6%
- fT>MIC [9]: 13.7%
- fT>MIC [10]: 14.3%
- fT>MIC [11]: 19.5%
- fAUC/MIC [12]: 3
- Cmax [13]: 38600 ng/mL
- MIC (Staphylococcus aureus [14]): 2 µg/mL (≈ 3.74 µM)
- fAUC/MIC [15]: 3
- Cmax [16]: 1740 ng/mL
- log10cfu (Staphylococcus aureus [17]): 4.1
- CL/F [18]: 16.2 mL/min/kg
- fT>MIC [19]: 6.6%
- fT>MIC [20]: 21.6%
- MIC (Staphylococcus aureus [21]): 1 µg/mL (≈ 1.87 µM)
- fT>MIC [22]: 14.8%
- log10cfu (Staphylococcus aureus [23]): 3.6
- fT>MIC [24]: 14%
- fCmax/MIC [25]: 1
- Tmax [26]: 28.8 min
- Tmax [27]: 28.2 min
